The values below come from ChEMBL document CHEMBL3865834, “Dihydrobenzofuran Neolignanamides: Laccase-Mediated Biomimetic Synthesis and Antiproliferative Activity” (J Nat Prod, 2016).

Series [1] in a line: Lipophilicity of the compound assessed as capacity factor by HPLC analysis. The format is physicochemical. Summed up:
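Reversed-phase C18 HPLC (4.6 × 250 mm, 5 μm), 1 mL/min, acidified acetonitrile gradient 20→80% B over 30 min, diode-array detection. Capacity factor K = (tR − t0)/t0, where t0 is the retention time of the AA standard.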

Series [2] can be described thus: Cell cycle arrest in human Caco2 cells assessed as accumulation at G0/G1 phase at 100 uM measured after 24 to 36 hrs by propidium iodide staining-based flow cytometry (reference value: 51.1%). The series is classed as functional. As to conditions: Caco-2. The essentials:
(§1)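 Caco-2 cells grown in six-well plates, treated 24–36 h, compared with vehicle-treated cells. Harvested by trypsinization, PBS-washed, fixed in 70% ethanol at 4 °C for at least 30 min. Then RNase A for 1 h at 37 °C, propidium iodide (final 50 μg/mL) for 1 h at 37 °C, and analysed by flow cytometry. Means of three independent experiments.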
(In general: In flow cytometry, cells or beads pass a laser one at a time.)

Series [3] is described as follows: Growth inhibition of human MCF7 cells measured after 72 hrs by MTT assay. As to conditions: MCF7, 72 h. The format is functional. The essentials:
(§2)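 Cells plated at (2.5−3.0) × 10^3 per 0.33 cm2, treated after 24 h with 0.01−100 μM (final) for 3 days at 37 °C, 5% CO2; controls got 0.5−1% DMSO. MTT read at 570 nm, 6−8 wells per value.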

Series [4] has as its system Caco-2. The series can be described thus: Induction of apoptosis in human Caco2 cells assessed as necrotic cells at 100 uM measured after 24 hrs by Alexa Fluor 488 Annexin V/propidium iodide staining-based flow cytometry (reference value: […]). The format is functional.
Series [5] can be described thus: Cell cycle arrest in human Caco2 cells assessed as accumulation at sub-G1 phase at 100 uM measured after 24 to 36 hrs by propidium iodide staining-based flow cytometry. The format is functional. As to conditions: Caco-2. Summed up: as §1
Series [6] has as its system Caco-2. The series is described as follows: Induction of apoptosis in human Caco2 cells assessed as early apoptotic cells at 100 uM measured after 24 hrs by Alexa Fluor 488 Annexin V/propidium iodide staining-based flow cytometry (reference value: 3.9%). The series is classed as functional.
Series [7] concerns Caco-2. The series can be described thus: Induction of apoptosis in human Caco2 cells assessed as viable cells at 100 uM measured after 24 hrs by Alexa Fluor 488 Annexin V/propidium iodide staining-based flow cytometry (reference value: 95.1%). The following applies: Caco-2, 24 h, read-out: Activity. The series is classed as functional.
A short description of series [8]: Cell cycle arrest in human Caco2 cells assessed as accumulation at G2-phase at 100 uM measured after 24 to 36 hrs by propidium iodide staining-based flow cytometry (reference value: 28%). The series is classed as functional. As to conditions: Caco-2. The essentials: as §1
Series [9] can be described thus: Growth inhibition of human PC3 cells measured after 72 hrs by MTT assay. The format is functional. As to conditions: PC-3, 72 h. The essentials: as §2
(In general: Formazan colour is commonly taken as a measure of viable cells.)

For series [10], the system named is Caco-2. The series can be described thus: Induction of apoptosis in human Caco2 cells assessed as late apoptotic cells at 100 uM measured after 24 hrs by Alexa Fluor 488 Annexin V/propidium iodide staining-based flow cytometry (reference value: 1.8%). The series is classed as functional.
Series [11] in a line: Growth inhibition of human Caco2 cells measured after 72 hrs by MTT assay. The series is classed as functional. As to conditions: Caco-2, 72 h. Summed up:
as §2

Series [12] is described as follows: Cell cycle arrest in human Caco2 cells assessed as accumulation at S-phase at 100 uM measured after 24 to 36 hrs by propidium iodide staining-based flow cytometry (reference value: 18 to 19.5%). The following applies: Caco-2. The series is classed as functional. The essentials:
as §1

Take `COc1cc([C@@H]2Oc3c(OC)cc(/C=C/C(=O)NCc4cc(OC)c(OC)c(OC)c4)cc3[C@H]2C(=O)NCc2cc(OC)c(OC)c(OC)c2)ccc1O` (racemic): the K in [1] was 6.32.
As for `COc1cc(CNC(=O)/C=C/c2ccc3c(c2)[C@@H](C(=O)NCc2cc(OC)c(OC)c(OC)c2)[C@H](c2ccc(O)cc2)O3)cc(OC)c1OC` (racemic), the K in series [1] is on record as 6.35.
Still for that read-out and setting: in the case of `COc1cc(CNC(=O)/C=C/c2cc(O)c3c(c2)[C@@H](C(=O)NCc2cc(OC)c(OC)c(OC)c2)[C@H](c2ccc(O)c(O)c2)O3)cc(OC)c1OC` (racemic) it was 5.69; in that of `Cc1ccc(CNC(=O)/C=C/c2cc(O)c3c(c2)[C@@H](C(=O)NCc2ccc(C)cc2)[C@H](c2ccc(O)c(O)c2)O3)cc1` (racemic), 7.89.
The same measure, in the same setting: in the case of `Cc1ccc(CNC(=O)/C=C/c2ccc3c(c2)[C@@H](C(=O)NCc2ccc(C)cc2)[C@H](c2ccc(O)cc2)O3)cc1` (racemic) it was 8.36.
By GI50 is commonly meant the concentration that inhibits growth by half. Read a high GI50 as less potent growth inhibition. With `O=c1[nH]cc(F)c(=O)[nH]1` [FLUOROURACIL], the Activity in [2] came to 50.1%; with Caco-2 [4] it was 0.3%; in [5], 10.4%; with Caco-2 [6] it was 56.2%; in [8], 1.9%; with Caco-2 [10], 5.3%. Further, the Activity in series [12] lay within 37.5 to 39.8%. For the same compound, the GI50 fell in the range of 3.6 to 3.8 µM in [3], 4.1 to 6.3 µM in series [9] and 3.3 to 4.2 µM in series [11]. Moreover, the viability at 100 µM in the series on Caco-2 [7] is 36.8%.
Take `COc1cc([C@@H]2Oc3c(OC)cc(/C=C/C(=O)NCc4ccc(C)cc4)cc3[C@H]2C(=O)NCc2ccc(C)cc2)ccc1O` (racemic): in series [1], the K was found to be 8.45.
For `O=C(/C=C/c1cc(O)c2c(c1)[C@@H](C(=O)NCCc1ccc(O)cc1)[C@H](c1ccc(O)c(O)c1)O2)NCCc1ccc(O)cc1` (racemic), the GI50 in [3] is 39.7 µM; in series [9] it was 66 µM; in series [11], > 10 µM. Further, the K in series [1] amounted to 0.56.
Taken in the same sequence, the figures for `O=C(/C=C/c1ccc2c(c1)[C@@H](C(=O)NCCc1ccc(O)cc1)[C@H](c1ccc(O)cc1)O2)NCCc1ccc(O)cc1` (racemic) were 33.2 µM, 26 µM, 28.9 µM and 5.2.
As for `COc1cc([C@@H]2Oc3c(OC)cc(/C=C/C(=O)NCCc4ccc(O)cc4)cc3[C@H]2C(=O)NCCc2ccc(O)cc2)ccc1O` (racemic) [GROSSAMIDE], the GI50 in series [3] was 24 µM; in [9], 21 µM; in series [11], > 100 µM. In addition, the K in [1] is 2.32.
